In one test the target is Cannabinoid receptor 1 (Homo sapiens, UniProt P21554). The test can be described thus: Displacement of [3H]CP-55,940 from human recombinant CB1R expressed in HEK-293 cells after 90 mins by liquid scintillation counting. Also noted: species or system HEK293. For orientation: In a radioligand displacement assay an active substance lowers the binding of a labelled ligand.
Test [1] addresses T1, Cannabinoid receptor 2 (Homo sapiens, UniProt P34972). The test can be described thus: Displacement of [3H]CP-55,940 from human recombinant CB2R expressed in HEK-293 cells after 90 mins by liquid scintillation counting. Also noted: species or system HEK293.
The next test concerns HEK293. The test can be described thus: Selectivity ratio of Ki for human recombinant CB1R expressed in HEK-293 cells to Ki for human recombinant CB2R expressed in HEK-293 cells. Type of test: cell-based.
Test [2] has as its target T1, Cannabinoid receptor 2. The test can be described thus: Agonist activity at human recombinant CB2R expressed in U2OS cells assessed as beta-arrestin-GFP binding to receptor […] by fluorescent microscopy. The test is classed as cell-based.
In test [3] the target is T1, Cannabinoid receptor 2. The test can be described thus: Agonist activity at human recombinant CB2R expressed in […] U2OS cells assessed as reduction in forskolin-mediated cAMP level after 30 mins by time-resolved fluorescence assay. The test is classed as functional, cell-based. The procedure, abridged: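 hCB2R-expressing U2OS cells in HBSS stimulation buffer with 0.1% BSA, 0.5 mM IBMX and 5 mM HEPES, pH 7.4, at 3000 cells/well. Cells treated with forskolin (10 μM final) and various ligand concentrations for 30 min at room temperature. cAMP measured by LANCE TR-FRET (Eu-cAMP tracer plus ULight antibody, 1 h in the dark, 615/665 nm) against a cAMP standard curve. Three experiments in triplicate.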
(In general: Cyclic AMP is a second messenger, typically raised through Gs and lowered through Gi signalling.)

The target of test [4] is T1, Cannabinoid receptor 2. The test can be described thus: Antagonist activity at human recombinant CB2R expressed in U2OS cells assessed as inhibition of WIN-55212-induced beta-arrestin-GFP binding to receptor preincubated for 15 mins by fluorescent microscopy. Type of test: cell-based. An outline of the steps: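 Same βarr2-GFP redistribution set-up in hCB2R U2OS cells on coverslips. […] Fixed in 4% paraformaldehyde, imaged by fluorescence microscopy. […] Three experiments in duplicate.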

Test [5] addresses T1, Cannabinoid receptor 2. The test can be described thus: Antagonist activity at human recombinant CB2R expressed in WIN-55212-stimulated U2OS cells assessed as increase in forskolin-mediated cAMP level after 30 mins by time-resolved fluorescence assay. As to conditions: for IC50: u2os. Type of test: functional, cell-based.

pEC50, pIC50, pKi: −log10 of the molar value. Some results are limits rather than exact numbers.

Consider 35 compounds from ChEMBL document CHEMBL3352718, “CB2-selective cannabinoid receptor ligands: synthesis, pharmacological evaluation, and molecular modeling investigation of 1,8-Naphthyridin-2(1H)-one-3-carboxamides” (J Med Chem, 2014).

Cannabinoid receptor 1, sequence (P21554 whole entry): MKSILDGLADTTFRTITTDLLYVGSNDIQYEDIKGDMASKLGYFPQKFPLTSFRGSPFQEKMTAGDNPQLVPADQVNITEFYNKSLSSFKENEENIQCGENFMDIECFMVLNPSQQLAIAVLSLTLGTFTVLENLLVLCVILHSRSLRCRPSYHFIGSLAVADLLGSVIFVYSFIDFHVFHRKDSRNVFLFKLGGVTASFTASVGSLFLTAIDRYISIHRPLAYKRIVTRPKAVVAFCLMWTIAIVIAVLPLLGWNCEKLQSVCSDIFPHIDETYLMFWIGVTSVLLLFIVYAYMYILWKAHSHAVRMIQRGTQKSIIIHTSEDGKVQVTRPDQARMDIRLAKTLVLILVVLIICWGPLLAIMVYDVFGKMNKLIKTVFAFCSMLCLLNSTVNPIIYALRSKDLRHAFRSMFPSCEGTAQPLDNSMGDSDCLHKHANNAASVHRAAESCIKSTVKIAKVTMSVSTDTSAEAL
T1 sequence (P34972 whole entry): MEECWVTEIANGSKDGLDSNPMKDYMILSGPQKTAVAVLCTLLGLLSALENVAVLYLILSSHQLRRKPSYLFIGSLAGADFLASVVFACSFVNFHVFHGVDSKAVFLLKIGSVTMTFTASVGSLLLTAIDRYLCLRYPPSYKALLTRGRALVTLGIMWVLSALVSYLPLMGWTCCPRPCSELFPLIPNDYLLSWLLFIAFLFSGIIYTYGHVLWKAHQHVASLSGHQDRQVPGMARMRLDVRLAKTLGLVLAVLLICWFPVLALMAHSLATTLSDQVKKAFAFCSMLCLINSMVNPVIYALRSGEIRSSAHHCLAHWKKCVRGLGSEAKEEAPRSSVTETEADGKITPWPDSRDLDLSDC

`CC1CCC(NC(=O)c2cc3cc(-c4cccs4)cnc3n(CCN3CCOCC3)c2=O)CC1` (stereo not drawn): the pKi was 7.49 on Cannabinoid receptor 1 and 9.77 at Cannabinoid receptor 2 [1]. Further, in the test on HEK293, the Ratio Ki was 192.
As for `CC1CCC(NC(=O)c2cc3cccnc3n(CCCCCO)c2=O)CC1` (stereo not drawn), the pKi on Cannabinoid receptor 1 was less than 5.00; at Cannabinoid receptor 2 [1] it was 8.44.
Regarding `CCCC(C)(C)c1ccc2c(c1)OC(C)(C)[C@@H]1CC=C(C)C[C@@H]21`, in the test with HEK293, the Ratio Ki was 226.
As to `CC1CCC(NC(=O)c2cc3cccnc3n(CCCO)c2=O)CC1` (stereo not drawn), the pKi on Cannabinoid receptor 1 is less than 5.00; at Cannabinoid receptor 2 [1], 6.89.
For `CC1CCC(NC(=O)c2cc3cccnc3n(CCCCCCO)c2=O)CC1` (stereo not drawn), in that order: less than 5.00 and 7.74.
On to `CC1CCC(NC(=O)c2cc3cccnc3n(CCC(=O)O)c2=O)CC1` (stereo not drawn), for which the values for the pKi on Cannabinoid receptor 1 and on Cannabinoid receptor 2 [1] were less than 5.00 and 5.86, respectively.
As to `CC1CCC(NC(=O)c2cc3cccnc3n(CCCCCF)c2=O)CC1` (stereo not drawn), the values for the pKi at Cannabinoid receptor 1 and at Cannabinoid receptor 2 [1] were 7.65 and 9.25, respectively. In addition, the Ratio Ki with HEK293 came to 40.3.
For `COc1ccc(-c2cnc3c(c2)cc(C(=O)NC2CCC(C)CC2)c(=O)n3Cc2ccc(F)cc2)cc1` (stereo not drawn), in that order: 5.49, 8.42 and 851.
As for `CC1CCC(NC(=O)c2cc3cccnc3n(Cc3ccc(F)cc3)c2=O)CC1` (stereo not drawn), at Cannabinoid receptor 2 [1], the pIC50 was 8.86. In addition, in the test on HEK293, the Ratio Ki turned out to be 222. Moreover, the pEC50 on Cannabinoid receptor 2 [2] and at Cannabinoid receptor 2 [3] was 7.53 throughout.
In the case of `CC1CCC(NC(=O)c2cc3cc(Br)cnc3n(CCN3CCOCC3)c2=O)CC1` (stereo not drawn), the negative logarithm of the Ki (pKi) is 6.12 on Cannabinoid receptor 1 and 8.90 on Cannabinoid receptor 2 [1]. The Ratio Ki in the test with HEK293 was 595. The pIC50 at Cannabinoid receptor 2 [4] was 7.49; on Cannabinoid receptor 2 [5] (read-out: IC50), 7.22.
As to `CC1CCC(NC(=O)c2cc3cccnc3n(CCCCO)c2=O)CC1` (stereo not drawn), the pKi on Cannabinoid receptor 1 was less than 5.00; on Cannabinoid receptor 2 [1], 7.27. Also, on Cannabinoid receptor 2 [1], the pIC50 was 6.68. Further, the pEC50 on Cannabinoid receptor 2 [2] was 7.63.
On to `C[C@H]1CC[C@H](NC(=O)c2cc3cc(Br)cnc3n(Cc3ccc(F)cc3)c2=O)CC1`, for which the results for the pKi at Cannabinoid receptor 1 and at Cannabinoid receptor 2 [1] were 6.78 and 8.95, respectively. In addition, the Ratio Ki in the test on HEK293 came out at 148.
Consider `CC1CCC(NC(=O)c2cc3cc(-c4ccc(F)cc4)cnc3n(CCN3CCOCC3)c2=O)CC1` (stereo not drawn), for which the values for the pKi at Cannabinoid receptor 1 and on Cannabinoid receptor 2 [1] were 7.18 and 9.17, respectively. Besides, the Ratio Ki with HEK293 was determined as 98.
The matching figures for `C[C@H]1CC[C@@H](NC(=O)c2cc3cc(Br)cnc3n(Cc3ccc(F)cc3)c2=O)CC1`: 6.92, 9.92 and 1010.
The matching figures for `C[C@H]1CC[C@@H](NC(=O)c2cc3cc(-c4ccco4)cnc3n(Cc3ccc(F)cc3)c2=O)CC1`: 5.39, 9.57 and 15000.
For `CCCCCn1c(=O)c(C(=O)NC2CCC(C)CC2)cc2cccnc21` (stereo not drawn), in that order: 6.04, 8.55 and 322.
In the case of `C[C@H]1CC[C@H](NC(=O)c2cc3cc(-c4cccs4)cnc3n(Cc3ccc(F)cc3)c2=O)CC1`, the pKi is 6.37 at Cannabinoid receptor 1 and 7.18 on Cannabinoid receptor 2 [1]. Also, the Ratio Ki in the test with HEK293 was 6.5.
On to `CCOC(=O)CCCn1c(=O)c(C(=O)NC2CCC(C)CC2)cc2cccnc21` (stereo not drawn), for which the negative logarithm of the Ki (pKi) at Cannabinoid receptor 1 is less than 5.00; on Cannabinoid receptor 2 [1] it was 7.20.
Take `CC1CCC(NC(=O)c2cc3cccnc3n(CCCCCCF)c2=O)CC1` (stereo not drawn): the pKi was 7.45 on Cannabinoid receptor 1 and 8.84 on Cannabinoid receptor 2 [1]. Also, the Ratio Ki in the test with HEK293 was determined as 24.4.
As for `CC1CCC(NC(=O)c2cc3cccnc3n(CCO)c2=O)CC1` (stereo not drawn), the pKi at Cannabinoid receptor 1 is less than 5.00; at Cannabinoid receptor 2 [1] it was 5.68.
Consider `CC1CCC(NC(=O)c2cc3cccnc3n(CCN3CCOCC3)c2=O)CC1` (stereo not drawn), for which, in the test with HEK293, the Ratio Ki came out at 526. Besides, the figures for the negative-log EC50 (pEC50) on Cannabinoid receptor 2 [2] and at Cannabinoid receptor 2 [3] were 7.75 and 7.55, respectively.
`CC1CCC(NC(=O)c2cc3cc(Br)cnc3n(Cc3ccc(F)cc3)c2=O)CC1` (stereo not drawn): the values for the negative-log Ki (pKi) on Cannabinoid receptor 1 and at Cannabinoid receptor 2 [1] were 7.02 and 9.74, respectively. For the same compound, the pIC50 on Cannabinoid receptor 2 [1] was 9.14; at Cannabinoid receptor 2 [4] it was 7.50. Further, in the test on HEK293, the Ratio Ki is 534. Besides, the IC50 entry on Cannabinoid receptor 2 [5] is given as “ND(Insoluble)”.
With `CCCCn1c(=O)c(C(=O)NC2CCC(C)CC2)cc2cccnc21` (stereo not drawn), the pKi at Cannabinoid receptor 1 was 5.64; at Cannabinoid receptor 2 [1], 8.41. The Ratio Ki in the test on HEK293 came out at 593.
On to `CC1CCC(NC(=O)c2cc3cc(-c4ccc(F)cc4)cnc3n(Cc3ccc(F)cc3)c2=O)CC1` (stereo not drawn), for which the negative-log Ki (pKi) at Cannabinoid receptor 1 was less than 5.00; at Cannabinoid receptor 2 [1], 8.66.
In the case of `CC1CCC(NC(=O)c2cc3cccnc3n(CCCCF)c2=O)CC1` (stereo not drawn), the pKi at Cannabinoid receptor 1 was 6.00; on Cannabinoid receptor 2 [1] it was 8.87. The negative-log IC50 (pIC50) on Cannabinoid receptor 2 [1] was 8.27. Further, the Ratio Ki in the test with HEK293 came out at 743. For the same compound, the negative-log EC50 (pEC50) on Cannabinoid receptor 2 [2] was 7.66; at Cannabinoid receptor 2 [3], 7.69.
`CCOC(=O)CCn1c(=O)c(C(=O)NC2CCC(C)CC2)cc2cccnc21` (stereo not drawn): the values for the pKi at Cannabinoid receptor 1 and on Cannabinoid receptor 2 [1] were less than 5.00 and 6.75, respectively.
As to `COC(=O)CCCCn1c(=O)c(C(=O)NC2CCC(C)CC2)cc2cccnc21` (stereo not drawn), the pKi at Cannabinoid receptor 1 is less than 5.00; at Cannabinoid receptor 2 [1], 7.57.
For the compound `C[C@H]1CC[C@@H](NC(=O)c2cc3cc(-c4cccs4)cnc3n(Cc3ccc(F)cc3)c2=O)CC1`, the results for the pKi on Cannabinoid receptor 1 and at Cannabinoid receptor 2 [1] were 6.33 and 9.02, respectively. Further, the Ratio Ki in the test on HEK293 amounted to 491.
Regarding `CC1CCC(NC(=O)c2cc3cc(-c4ccco4)cnc3n(CCN3CCOCC3)c2=O)CC1` (stereo not drawn), the pKi at Cannabinoid receptor 1 was 7.28; at Cannabinoid receptor 2 [1] it was 9.46. Further, in the test with HEK293, the Ratio Ki was determined as 151.
`CC1CCC(NC(=O)c2cc3cccnc3n(CCCCC(=O)O)c2=O)CC1` (stereo not drawn): the pKi at Cannabinoid receptor 1 was less than 5.00; at Cannabinoid receptor 2 [1], 5.87.
`COc1ccc(-c2cnc3c(c2)cc(C(=O)NC2CCC(C)CC2)c(=O)n3CCN2CCOCC2)cc1` (stereo not drawn): the pKi at Cannabinoid receptor 1 was less than 5.00; at Cannabinoid receptor 2 [1], 8.83. The pIC50 on Cannabinoid receptor 2 [4] was 7.27. Also, the IC50 entry on Cannabinoid receptor 2 [5] is “ND(Insoluble)”.
For the compound `CC1CCC(NC(=O)c2cc3cc(-c4cccs4)cnc3n(Cc3ccc(F)cc3)c2=O)CC1` (stereo not drawn), the pKi is 5.48 at Cannabinoid receptor 1 and 8.73 on Cannabinoid receptor 2 [1]. The Ratio Ki with HEK293 is 1770.
For `CC1CCC(NC(=O)c2cc3cc(-c4ccco4)cnc3n(Cc3ccc(F)cc3)c2=O)CC1` (stereo not drawn), in that order: 5.46, 9.17 and 5140.
For `C[C@H]1CC[C@H](NC(=O)c2cc3cc(-c4ccco4)cnc3n(Cc3ccc(F)cc3)c2=O)CC1`, in that order: less than 5.00, 7.03 and greater than 106.
Turning to `CC1CCC(NC(=O)c2cc3cccnc3n(CCCC(=O)O)c2=O)CC1` (stereo not drawn), the values for the pKi at Cannabinoid receptor 1 and at Cannabinoid receptor 2 [1] were less than 5.00 and 5.61, respectively.

The term pKi denotes the negative decadic logarithm of the Ki, by convention in mol/L. The term pIC50 denotes the IC50 on a negative log10 scale, so that one unit is a factor of ten. The term pEC50 denotes −log10 of the EC50, conventionally taken in molar units.
